Consider one molecule from article PMC11227858 (Drug Design, Development and Therapy, 2024).

“Also recorded” adds a separate entry of the source.

Series [1] is classed as in vivo, human.
Another series in a line: Safety evaluation. It is filed as in vivo, human. The gist of the method: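 Adults with chronic musculoskeletal non-cancer pain received one 2-min IV injection in a single-centre, open-label, ascending-dose design, with a 2-person 0.75 mg pretest. Monitoring covered vital signs to 72 h, SpO2 to 8 h, Holter from −30 min to 24 h, ECG at 48/72 h, 72 h labs, and injection-site checks to 6 h. AEs were graded by system/severity and drug relation; groups compared by Fisher's exact or chi-square.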

What is called Tmax is the time from dosing to the highest level. As a reminder, the half-life is the time in which the quantity being followed falls by half. A lower half-life goes with fast loss. `COc1ccsc1CNCC[C@@]1(c2ccccn2)CCOC2(CCCC2)C1` [Oliceridine, [(3-methoxythiophen-2-yl)methyl]({2-[(9R)-9-(pyridin-2-yl)-6-oxaspiro-[4.5]decan-9-yl]ethyl})amine]: the “Participants achieving Cmax approximately 2 minutes post-administration” value in series [1] (0.75 mg group (11 of 12)) turned out to be 91.7%. Moreover, the “Participants reaching Cmax around 5 minutes” value in series [1] (0.75 mg group (one participant)) was found to be 8.3%. The “Participants attaining peak concentration at about 2 min” value in series [1] (1.5 mg group (9 of 10)) stood at 90%. Moreover, the “Participants attaining peak concentration at about 3 min” value in series [1] (1.5 mg group (one participant, intravenous line blockage)) stood at 10%. For the same molecule, the “Participants attaining peak at around 10 min” value in series [1] (3.0 mg group (1 participant)) is 10%. The “Participants attaining peak at about 2 min” value in series [1] (3.0 mg group (4 of 10)) is 40%. In series [1] (3.0 mg group (5 participants)), the “Participants attaining peak at approximately 5 min” value is 50%. In series [1] (human, plasma, iv), the Tmax fell in the range of 2.04 to 4.98 min and the half-life fell in the range of 111 to 125 min. Besides, in the series “Safety evaluation” (Chinese patients with chronic non-cancer pain, 0.75 mg to 3.0 mg), the Safety and tolerability entry was “safe and well tolerated”. Further, the “TEAEs leading to discontinuation of the study” value in the series “Safety evaluation” (all doses) was “none of the TEAEs led to discontinuation of the study”. Further, the “Severe TEAEs” value in the series “Safety evaluation” (all doses, 32 participants) is reported as “no reports of severe TEAEs”. In “Safety evaluation” (single IV dose 0.75-3.0 mg, 32 participants), the “Serious adverse events (SAEs)” value is “no serious adverse events were observed; also recorded: No SAEs were reported”.
